NF-kB neuron act: compounds increasing NF-kB expression in human neuronal cells; NF-kB reporter expression; stronger effect = higher value; fold change at 12.5 µM; hit rate 1.6% among 190,000; in the data active means fold change above about 3.3
STAT3 act-1: increases IL-6 driven STAT3 reporter signal; U3A cells, IL-6 STAT3-luciferase reporter, luminescence; 100% = signal with IL-6 EC80 alone; activation (% of control), % at 5.6 µM; hit rate 0.91% among 190,000; AID 871;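 active means activation above the screen-wide mean of compound activation plus 3 SD, cut at about 130% in these data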
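Material: STAT3-luciferase reporter U3A cells; Probe or stimulus: IL-6 (33 ng/mL); Incubation: compound pre-incubation 1 h before IL-6, then 6 h stimulation at 37 °C; Technique: luminescence from STAT3-driven luciferase reporter; Evaluation: % activation versus median of IL-6-stimulated wells; Controls: IL-6-only high control.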
STAT3 blocker: inhibitors of IL-6 induced STAT3 signaling. U3A cells, IL-6 STAT3-luciferase reporter, luminescence; host cell line lacks STAT1. inhibition, % at 5.5 µM. hit rate 0.89% among 190,000;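 active means inhibition above the mean inhibition across all screened compounds plus 3 SD, cut at about 44% in these data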
STAT1 act-1: activators of IFN-gamma induced STAT1 signaling. AID 932. hit rate 2.6% among 200,000. activation (% of control), % at 5.5 µM. NIH 3T3 STAT1-luciferase reporter, luminescence; 100% = IFN-gamma alone, no compound;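 active means activation above the screen-wide mean activation plus 3 SD, cut at about 130% in these data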
STAT1 blocker: inhibitors of IFN-gamma induced STAT1 signaling; NIH 3T3 STAT1-luciferase reporter, luminescence; inhibition, % at 5.5 µM; hit rate 0.35% among 200,000;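 active means inhibition above a set limit, the mean inhibition across all tested compounds plus 3 SD, cut at about 34% in these data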
APP 5'UTR act: APP 5'UTR luciferase reporter activation | SH-SY5Y APP 5'UTR luciferase reporter, luminescence; zero percent = DMSO vehicle wells | activation, % at 2 µM | hit rate 1% among 190,000;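 active means activation above a set limit, based on mean plus 3 SD of controls, cut at about 140% in these data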
STAT3 act-2: STAT3 activation, confirmation assay | hit rate 64% among 1,200 | AID 1267 | potentiation (% of control), % at 5.7 µM | shares compounds with STAT3 act-1 | U3A STAT3-luciferase reporter, IL-6 potentiation, luminescence; U3A cells lack STAT1; 100 means same as IL-6 alone;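 active means percent activation of the STAT3 luciferase reporter above a set limit taken from the earlier primary screen, cut at about 130% in these data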
NFkB act STAT3ct: activates NF-kappaB, counter-screen to STAT3 activators. shares compounds with STAT3 act-1. human cells, NF-kappaB reporter activation. activation (% of control), % at 5.7 µM. hit rate 11% among 1,200. AID 1309; in the data active means activation above about 120%;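 further: reporter induced by TNF-alpha stimulation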
STAT1 act-2: activates STAT1, counter-screen to STAT3 activators; shares compounds with STAT3 act-1; NIH 3T3 STAT1-luciferase reporter, IFN-gamma, luminescence; activation (% of control), % at 5.7 µM; hit rate 13% among 1,200; AID 1318;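 active means activation above the solvent-only control well mean plus 3 SD, set per screening run, cut at about 120% in these data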
Of the large screens only hits and unclear results are named; the others gave an inactive call (follow-up assays come after a bar, where shown). Rows were chosen to be rich in hits. Some 4.9% of all compounds tested hit in one or more screens of this group.

COc1ccccc1-c1nnc(SC)n1C	none
COc1ccccc1/C=C(/CC(=O)NCc1ccc(F)cc1)c1nc2ccccc2s1	STAT3 act-1 136 | STAT3 act-2 inactive | NFkB act STAT3ct inactive | STAT1 act-2 inactive
O=C(C1CC(=O)N(C2CCCCC2)C1)N1CCc2ccccc21 (stereo not drawn)	STAT3 act-1 139 | STAT3 act-2 inactive | NFkB act STAT3ct inactive | STAT1 act-2 inactive
O=C(CSCC(=O)Nc1nc(-c2ccc3c(c2)OCO3)cs1)Nc1nccs1	none (no result: STAT3 act-1, STAT3 blocker)
COc1ccc(C2CC3(CC(C)(C)NC(SC)=N3)Oc3cc(O)cc(C)c32)cc1 (stereo not drawn)	STAT3 act-1 536.9 | STAT3 act-2 381.9 | NFkB act STAT3ct inactive | STAT1 act-2 127.4
COCCN(C(=O)/C=C/c1ccccc1)c1nnc(-c2cccnc2)s1	none
CN1CCN(c2ccccc2NC(=O)c2ccc(Br)o2)CC1	none
Cc1ccc(S(=O)(=O)N(CC(O)CN2C(=O)NC(C)(C)C2=O)c2ccccc2)cc1 (stereo not drawn)	STAT3 act-1 187 | STAT3 act-2 inactive | NFkB act STAT3ct inactive | STAT1 act-2 inactive
CN1CCC(=NNC(=O)C(=O)Nc2ccccc2F)CC1	none
O=C(Nc1ccccc1N1CCCC1)c1cc2ccccc2o1	STAT3 act-1 151.8 | STAT3 act-2 139.7 | NFkB act STAT3ct 123.7 | STAT1 act-2 134.3
O=C(CSc1nnc2c3ccccc3c3ccccc3c2n1)Nc1ccccc1	STAT3 act-1 158 | STAT3 act-2 162 | NFkB act STAT3ct inactive | STAT1 act-2 inactive
CCNC(=S)NNC(=O)c1cccn(Cc2ccc(Cl)cc2Cl)c1=O	none
Cc1cc(NC(=O)C2CC2)n(-c2nc3ccccc3s2)n1	STAT3 act-1 160 | STAT3 act-2 154 | NFkB act STAT3ct inactive | STAT1 act-2 inactive
Cc1c(C(=O)NCc2cccnc2)oc2ccc(S(=O)(=O)N3CC(C)CC(C)C3)cc12 (stereo not drawn)	STAT3 act-1 136 | STAT3 act-2 160 | NFkB act STAT3ct inactive | STAT1 act-2 inactive
CCCC(=O)Nc1nc(C)c(-c2csc(Nc3ccc(Cl)cc3)n2)s1	STAT3 act-1 177.5 | STAT3 act-2 162.5 | NFkB act STAT3ct inactive | STAT1 act-2 inactive
N#CC(c1ccc(O)cc1)N1CCOCC1 (stereo not drawn)	none
CC(=O)Nc1cccc(C(=O)NC(C)c2ccc(S(N)(=O)=O)cc2)c1 (stereo not drawn)	STAT3 act-1 147.8 | STAT3 act-2 inactive | NFkB act STAT3ct inactive | STAT1 act-2 inactive
Cc1ccc(Sc2cnn(-c3ccccc3)c(=O)c2Cl)cc1	STAT3 act-1 141.5 | STAT3 act-2 133.3 | NFkB act STAT3ct inactive | STAT1 act-2 inactive
O=c1cc(-c2ccccc2Cl)oc2cc(O)cc(O)c12	none
COc1ccc2ncn(-c3ccccc3)c2c1	STAT3 act-1 136.5 | STAT3 act-2 inactive | NFkB act STAT3ct inactive | STAT1 act-2 inactive
CCc1ccc(/C=C/C(=O)c2cc(Br)ccc(=O)c2O)cc1	STAT3 act-1 149.9 | STAT3 act-2 136.0 | NFkB act STAT3ct inactive | STAT1 act-2 inactive
O=c1oc(-c2cccs2)nc2scc(-c3cccs3)c12	STAT3 act-1 139.7, APP 5'UTR act 200.2 | STAT3 act-2 inactive | NFkB act STAT3ct inactive | STAT1 act-2 inactive
Cc1ccc(CSCCNC(=O)c2ccc(NS(C)(=O)=O)cc2)cc1	none
CCOC(=O)c1[nH]c2ccccc2c1NC(=S)Nc1cc(C)ccc1C	STAT3 act-1 155 | STAT3 act-2 150 | NFkB act STAT3ct inactive | STAT1 act-2 inactive
CCN(CC)CCCNC(=O)c1cc2c(-c3ccc(Cl)cc3)nn(C)c2s1	STAT3 act-1 160.5 | STAT3 act-2 156.2 | NFkB act STAT3ct inactive | STAT1 act-2 inactive
CC1CC(C)(C)NC(=S)N1CCC(=O)NCc1ccc(Cl)cc1 (stereo not drawn)	none
O=C(/C=C/c1cccs1)Nc1ccncc1	none
CCn1c(=O)c(C(=O)NCCc2ccccc2)c(O)c2ccccc21	STAT3 act-1 136.6 | STAT3 act-2 134.4 | NFkB act STAT3ct inactive | STAT1 act-2 inactive
CN=C1S/C(=C\c2ccc(N3CCOCC3)cc2C)C(=O)N1C	none
CSc1nnc2c(n1)c(C)nn2-c1ccc(C)cc1	STAT3 act-1 148.9 | STAT3 act-2 160.9 | NFkB act STAT3ct inactive | STAT1 act-2 127.8
COc1ccc(-c2nc3scc(-c4ccccc4)n3n2)cc1	STAT3 act-1 159.8 | STAT3 act-2 143.9 | NFkB act STAT3ct inactive | STAT1 act-2 inactive
COc1ccc2[nH]c3c(NCCN(C(C)C)C(C)C)ncnc3c2c1	none
O=C(NNC(=S)NCc1ccco1)c1ccc(S(=O)(=O)N2CCOCC2)cc1	none
c1ccc(-c2cc3ccccc3nc2N2CCCC2)cc1	STAT3 act-1 136 | STAT3 act-2 inactive | NFkB act STAT3ct inactive | STAT1 act-2 inactive
O=C(N/N=C/c1ccc(F)c(F)c1)c1cc2c(s1)-c1ccccc1CC2	none
CC(Sc1nnc(-c2cccs2)n1-c1ccccc1)C(=O)NCc1ccc2c(c1)OCO2 (stereo not drawn)	none
CN(C)c1ccc(P(=O)(Nc2ccc([N+](=O)[O-])cc2)N2CCOCC2)c(NC(=O)c2cccs2)c1 (stereo not drawn)	STAT3 act-1 140.1 | STAT3 act-2 149.0 | NFkB act STAT3ct inactive | STAT1 act-2 inactive
O=C(c1cccc(F)c1)N1CCc2ccccc21	STAT3 act-1 145.5 | STAT3 act-2 inactive | NFkB act STAT3ct inactive | STAT1 act-2 inactive
O=C(N/N=C/c1ccc(-c2cccc([N+](=O)[O-])c2)o1)c1cccs1	STAT3 act-1 137 | STAT3 act-2 inactive | NFkB act STAT3ct inactive | STAT1 act-2 inactive
O=C(CCCn1cnc([N+](=O)[O-])n1)Nc1cccc2ccccc12	STAT3 act-1 138.4 | STAT3 act-2 inactive | NFkB act STAT3ct inactive | STAT1 act-2 inactive
Cc1nc(NC2=NCN(CC3CCCO3)CN2)nc2ccccc12 (stereo not drawn)	none (no result: NF-kB neuron act)
Cn1c(-c2c(N)n(CCCc3ccccc3)c3nc4ccccc4nc23)nc2ccccc21	STAT3 act-1 151.7 | STAT3 act-2 136.2 | NFkB act STAT3ct inactive | STAT1 act-2 inactive
O=C(N/N=C/c1ccc([N+](=O)[O-])o1)c1cc(-c2cccc(Br)c2)nc2ccccc12	none
O=C(CSC1=NCCN1)Nc1ccccc1[N+](=O)[O-]	none
CCO/N=C(\C)c1c(O)c2ccccc2n(C)c1=O	none

Compound activity: PubChem, several laboratories
